Measurements from different studies.
Compare with care: the assays were run in different laboratories.
Target: Sodium-dependent serotonin transporter (SLC6A4, Homo sapiens, UniProt P31645)

Structure (SMILES)	assay	setting	endpoint	value
CN[C@@H](C)C(=O)c1ccccc1	calcium signal, agonist, fluorescence		EC50	15.3 µM
CC(N)CCc1ccccc1Cl (stereo not shown)	transporter uptake, inhibitor, radiometric		Ki	24 µM
C[C@@H](NC(=O)[C@@H](N)Cc1ccc(O)cc1)C(=O)NCC(=O)N[C@@H](Cc1ccccc1)C(=O)N(C)CCC[C@@]1(c2ccc(F)cc2)OCc2cc(C#N)ccc21	ligand displacement, radioligand		Ki	0.28 µM
COc1cc(C(=O)N2CC[C@@H](O)[C@@H](N)C2)cc2nc(-c3cc4ccccc4n3CC3CC3)n(C)c12	transporter uptake		IC50	50.1 µM
CNc1nc(C#Cc2ccc(Br)s2)nc2c1ncn2[C@H]1[C@H](O)[C@H](O)[C@]2(C(=O)OC)C[C@H]12	ligand displacement, radioligand	cell membranes	Ki	> 10 µM
CNC(C)(C)C(=O)c1ccccc1	calcium signal, agonist, fluorescence		EC50	12.9 µM
OC(c1ccc(F)cc1)C(F)(F)CCN1CCC(O)(c2ccc(Cl)cc2)CC1 (racemic)	ligand displacement, radioligand		Ki	1.99 µM
Clc1ccc2c(C3=CCN(CCc4c[nH]c5ccccc45)CC3)c[nH]c2c1	ligand displacement, radioligand	cell membranes	IC50	0.0255 µM
CCOC(=O)[C@@]12C[C@@H]1[C@@H](n1cnc3c(NC)nc(C#Cc4ccc(Cl)s4)nc31)[C@H](O)[C@@H]2O	ligand displacement, radioligand	cell membranes	Ki	> 10 µM
Clc1ccc2c(C3CCN(CCc4c[nH]c5ccccc45)CC3)c[nH]c2c1	transporter uptake, inhibitor, radiometric		Ki	0.053 µM
C[C@H](N)Cn1ncc2ccc3c(c21)CCCO3	ligand displacement, radioligand		Ki	62.5 µM
CNc1nc2cc(OCCCCN3CCN(c4cccc(Cl)c4Cl)CC3)ccc2s1	ligand displacement, radioligand		Ki	0.45 µM
CC(=O)N1C[C@@H](CCN2CC=C(c3c[nH]c4cc(Cl)ccc34)CC2)c2ccccc21	ligand displacement, radioligand	cell membranes	IC50	0.0438 µM
